The conditions of data set [1]: cited from earlier work.
Data set [2] relates to HeLa. Conditions: read-out: IC50 HeLa; 72 h continuous exposure, MTT assay; cited from earlier work.
Data set [3] relates to A2780. Conditions: cited from earlier work.
Another data set concerns ROS level in HeLa cells. The experiment in a line: H2DCF-DA intracellular ROS assay. The data set is classed as cell-based, human. Conditions: 10 μM, 1-8 h. The procedure, abridged: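 HeLa plated at 10 × 10^3 per well, grown overnight, then exposed to 10 μM test compound for 1, 2, 4 or 8 h. Washed with PBS and loaded with 10 μM H2DCF‑DA for 30 min. Washed again, phenol red‑free DMEM added, fluorescence read immediately. Three biological replicates.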

Another data set in a line: Cyclic voltammetry. The settings on record: acetonitrile, 0.1 M NEt4BF4. Type of data set: physicochemical.
The test system of data set [4] is HeLa. The experiment in a line: MTT assay, 72 h continuous exposure, HeLa cells. The data set is classed as cell-based, human. The settings on record: read-out: IC50 HeLa; 72 h continuous exposure, MTT assay. The procedure, abridged:
(§1)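 Ovarian lines grown in RPMI with 10% FBS and 1% penicillin/streptomycin; A2780Cis kept on 2 μM cisplatin 3 days each week. HeLa grown in DMEM with the same supplements. 3 × 10^3 cells/well, overnight, then serial dilutions of DMSO stocks (final DMSO ≤0.1%); cisplatin stock in PBS. 72 h continuous exposure, MTT 0.5 mg/mL 3 h, formazan in DMSO, A570 normalised to untreated. IC50 from curves; ≥3 independent experiments.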
Background: Tetrazolium dyes change colour on reduction, which living cells bring about.

In data set [5] the test system is A2780cis. Conditions: A2780Cis versus wild-type A2780; cited from earlier work.
In data set [6] the test system is MEF-Bax/Bak^+/+ and MEF-Bax/Bak^−/− cell lines. The experiment in a line: Cytotoxicity in MEF-Bax/Bak+/+ versus MEF-Bax/Bak−/− cells. The data set is classed as cell-based, murine.
The subject of data set [7] is PARP, p53, cleaved caspase 3 in HeLa cells. The experiment in a line: Western blot of apoptosis-related marker proteins. Type of data set: cell-based, human. The settings on record: 24 h, cisplatin 10 μM, 1 at 1/4 × IC50 to IC50. In short, it runs like this: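 ~2 million HeLa per 60 mm dish, grown to 80–90% confluency, treated 24 h at 10, 20 or 40 μM. Lysed in RIPA buffer with protease inhibitors. Membranes blocked with 2% skim milk in 0.1% Tween 20 for 30 min. Primary antibody 1:1000 overnight at 4 °C; HRP secondary antibody.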

The subject of data set [8] is HeLa cells. The experiment in a line: Intracellular distribution between nucleus and cytoplasm, ICP-MS. Type of data set: cell-based, human. Conditions: 10 μM, 24 h exposure. The procedure, abridged:
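5 × 10^6 HeLa per 100 mm plate, grown overnight. Exposed 24 h to 10 μM test compound, with 10 μM cisplatin as comparator. PBS‑washed, trypsinised, counted. Nuclear and cytoplasmic fractions isolated with a commercial kit. Protein measured by BCA assay, metal by ICP‑MS. Three experiments of ≥3 replicates.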

Data set [9] deals with A2780cis. The experiment in a line: MTT assay, 72 h continuous exposure, cisplatin-resistant A2780Cis cells. Type of data set: cell-based, human. The settings on record: read-out: IC50 A2780cis; 72 h continuous exposure, MTT assay. In short, it runs like this:
as §1

Data set [10] has as its system A2780. The experiment in a line: MTT assay, 72 h continuous exposure, A2780 cells. Conditions: read-out: IC50 A2780; 72 h continuous exposure, MTT assay. Type of data set: cell-based, human. In short, it runs like this: as §1
Data set [11] has as its system HeLa. The experiment in a line: 72 h crystal violet. Conditions: HeLa and A2780, 72 h. Type of data set: cell-based, human. In short, it runs like this:
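Seeding and dosing as for MTT: 3 × 10^3 cells/well, overnight, final DMSO ≤0.1%, 72 h exposure. Wells washed with PBS and fixed in 4% paraformaldehyde for 15 min. Crystal violet stained, dried, dissolved in 96% ethanol and A570 read. IC50 derived from dose–response curves.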

Data set [12] concerns HeLa cells. The experiment in a line: Annexin-V/PI dual staining flow cytometry. Type of data set: cell-based, human. The settings on record: 10 μM (0.7 × IC50/24h). (In general: In flow cytometry, cells or beads pass a laser one at a time.)
The mark [13] stands for this setting: read-out: IC50 in A2780 cells, reported antitumor activities.

Where two headings read alike, the source gives them in different places.

What is called pKa is the negative logarithm of the acid dissociation constant. A word on the IC50: it is the midpoint of a concentration-inhibition curve.

Regarding `O=C(CC(=O)C(F)(F)F)[c-]1cccc1.[Fe+2].c1cc[cH-]c1` [Compound L1, 4,4,4-trifluoro-1-ferrocenylbutane-1,3-dione], the pKa in [1] is 6.5. Also, the half-maximal inhibitory concentration (IC50) was 23 µM in the data set with HeLa [2] and 11.4 ± 2 µM with A2780 [3] (read-out: IC50 A2780, 72 h, MTT assay). In the data set with ROS level in HeLa cells, the “intracellular ROS level (H2DCF-DA)” value is “unable to elevate the level of intracellular ROS”. Also, the “oxidation potential (vs Fc^+/0)” value in “Cyclic voltammetry” was determined as 287 mV.

Take “[Ru(η^6-arene)(PTA)-(4,4,4-trifluoro-1-(4-chlorophenyl)-1,3-butanedionato)]”: in the data set on A2780 [3] (setting [13]), the IC50 was 34.8 µM.

`O=C1[O][Pt]2([NH][C@@H]3CCCC[C@H]3[NH]2)[O]C1=O` [oxaliplatin, reference compound]: in the data set with HeLa [4], the concentration for half-maximal inhibition (IC50) was 2.1 ± 0.3 µM.

Consider [Ru(η^6-arene)Cl(curcuminato)], for which, in the data set with A2780 [3] (setting [13]), the concentration for half-maximal inhibition (IC50) was 23.4 µM.

Turning to `N.N.[Cl][Pt][Cl]` [cisplatin, reference compound], the 50% inhibitory concentration (IC50) came to 3 ± 0.1 µM in the data set with HeLa [4], 6.7 ± 0.1 µM in the data set with A2780cis [9] and 0.8 ± 0.1 µM with A2780 [10]. In the data set on A2780cis [5], the “resistance factor, RF” value was 9.7. For the same compound, the “IC50 in MEF-Bax/Bak^−/− compared to MEF-Bax/Bak^+/+ cells” value in data set [6] is 2.5 fold. In addition, in data set [7], the “apoptosis markers (PARP cleavage, p53, cleaved caspase 3)” value is “cleavage of PARP and sharp upregulation of P53 and cleaved caspase 3”. Besides, in the data set on HeLa cells [8], the “metal content in nuclear fraction relative to cytoplasmic fraction” value is “equally distributed between the cytoplasm and nucleus”. For the same compound, the “IC50 from CV assay compared to IC50 from MTT assay” value in the data set on HeLa [11] is listed as “comparable”. In the data set with HeLa cells [12], the “AV^+/PI^− cells (early apoptosis)” value stood at 13.4%.

The values are drawn from publication PMC7616001 (Journal of medicinal chemistry, 2022).
